According to ChEMBL document CHEMBL1126990, “Design and synthesis of 18F-labeled neurotoxic analogs of MPTP” (J Med Chem, 1993):

Experiments:
Format in all cases: ADME
[1] = Ratio between Vmax and Km
Method in brief: (§1)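 Rat liver MAO (crude P2 mitochondrial fraction from adult male Wistar rats, in pH 7.4 phosphate buffer) incubated with substrate at 30 μM to 5 mM; colorimetric detection of H2O2 formed. Blanks contained 0.1 mM pargyline. Vmax and Km from linear regression of Lineweaver-Burk plots; means ± SE of n separate experiments; ANOVA with post-hoc Scheffe test.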

[2] = organism: Rattus norvegicus; assay: Maximal rate (Vmax) for oxidation by rat liver MAO (results are means of number of separate experiments, n=5); method in brief: as §1
[3] = separate experiments, n=5); method in brief: as §1

Question: Which Ratio [1] does the source give for CN1CC=C(c2ccccc2)CC1 here?
Answer: The Ratio was 2.42.

Question: What about the Vmax [2] of the same molecule?
Answer: Its Vmax is 218 nM hr-1 (mg of protein)-1.

Question: What about the Km [3] of the same molecule?
Answer: Its Km is 90 µM.
